Results on 15 compounds are retold here after PubChem BioAssay.

Activity calls are given as the source filed them.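 The calls were made as follows, unless noted: active = GFP response above 150% of the DMSO level; inconclusive = fewer than 70 events counted for a yeast strain; inactive = the rest.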

Assay [1] is described as follows: hit retest on RPL19A-GFP reporter strain – cell-based, S. cerevisiae, flow cytometry, cherry picks, mother/daughter gates, confirmation (AID 2270;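 active = GFP response below 50% of the DMSO control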). The settings on record: 3 h, at 10 µM, stronger effect = lower value, 100 = same GFP as DMSO wells.
The nature of assay [2]: yeast TOR pathway reporter LAP4-GFP change – cell-based, cherry picks, flow cytometry, mother/daughter gates, confirmation (AID 2271;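 active = GFP response above 150% of the DMSO control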;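 also: ratio of sample to DMSO plate mean so 100% equals DMSO level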). The settings on record: S. cerevisiae LAP4-GFP strain, 3 h, at 10 µM, stronger effect = higher value, 100 means same as DMSO control. In short, it runs like this: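 System: Alexa 633-stained baker's yeast GFP-fusion strain; quantity: 0.2 OD600 cells; timing: compound exposure 3 h at 30 °C, end-over-end rotation; detection: HT flow cytometry, GFP fluorescence channel; measure: per-gate (all, mother, daughter) GFP response vs DMSO; control set: DMSO-only negative wells, rapamycin 400 ng/mL positive wells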
A general note: A flow cytometer gives signals particle by particle.

A short description of assay [3]: TOR pathway reporter MEP2-GFP, retest of hits – S. cerevisiae, flow cytometry GFP, cherry picks, confirmation (AID 2272;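 active = GFP response above 150% of the DMSO control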;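 also: ratio of well signal to plate DMSO mean so 100% equals DMSO level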). The following applies: S. cerevisiae MEP2-GFP strain, 3 h, at 10 µM, stronger effect = higher value.
Assay [4] can be described thus: yeast AGP1-GFP fluorescence change, single-dose – cell-based, flow cytometry, S. cerevisiae, cherry picks, confirmation (AID 2273).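 Also: median GFP channel fluorescence over the whole cell population gate.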 The following applies: S. cerevisiae AGP1-GFP strain, 3 h, at 10 µM.
A short description of assay [5]: TOR pathway CIT2 reporter hit retest – S. cerevisiae, GFP fusion, cherry picks, mother/daughter gates, confirmation (AID 2274). The following applies: S. cerevisiae CIT2-GFP strain, flow cytometry, 3 h, at 10 µM, stronger effect = higher value.
Where [6] appears, read: measured here: daughter cell gate.
Setting [7] is: measured here: mother cell gate.
[8] abbreviates: measured here: daughter cell gate response.
[9] abbreviates: measured here: mother cell gate response.

Take `Cc1cc(NC(=O)c2cc3ccccc3o2)ccc1NC(=O)c1ccccc1`: the GFP response vs DMSO in assay [1] is 98.4% (inactive); in assay [1] (setting [6]) it was 97.4%; in assay [1] (setting [7]) it was 99.8%; in assay [3], 102% (inactive). For the same compound, the GFP response relative to DMSO in assay [2] was 95.4% (inactive); in assay [2] (setting [8]), 94.4%; in assay [2] (setting [9]), 96.1%. Further, the GFP response, % of DMSO in assay [4] was 95.4% (inactive); in assay [5] it was 101% (inactive); in assay [5] (setting [6]), 101%; in assay [5] (setting [7]), 99.7%.

In the case of `CC(=O)NC1(C(F)(F)F)C(=O)Nc2c1c(=O)[nH]c(=O)n2CCc1ccccc1` (stereo not given), the GFP response vs DMSO in assay [1] is 99.6% (inactive); in assay [1] (setting [6]), 98.4%; in assay [1] (setting [7]), 98.6%; in assay [3], 107% (inactive). For the same compound, the figures for the GFP response relative to DMSO in assay [2], in assay [2] (setting [8]) and in assay [2] (setting [9]) were 97% (inactive), 97.5% and 97.3%, respectively. Besides, the GFP response, % of DMSO was 95.7% (inactive) in assay [4], 88.6% (inactive) in assay [5], 90.2% in assay [5] (setting [6]) and 88.2% in assay [5] (setting [7]).

As to `O=C1c2cccc3c(N4CCCCC4)ccc(c23)C(=O)N1CCO`, the GFP response vs DMSO in assay [1] was 100% (inactive); in assay [1] (setting [6]), 94.9%; in assay [1] (setting [7]), 94.9%; in assay [3] it was 105% (inactive). For the same compound, the GFP response relative to DMSO in assay [2] was 99.5% (inactive); in assay [2] (setting [8]), 99.1%; in assay [2] (setting [9]), 98.4%. For the same compound, the GFP response, % of DMSO is 103% (inactive) in assay [4], 103% (inactive) in assay [5], 101% in assay [5] (setting [6]) and 96.8% in assay [5] (setting [7]).

With `O=[N+]([O-])c1cc(C(F)(F)F)ccc1Sc1ccc2ccccc2n1`, the GFP response vs DMSO was 95.8% (inactive) in assay [1], 97% in assay [1] (setting [6]), 96.4% in assay [1] (setting [7]) and 102% (inactive) in assay [3]. Also, the GFP response relative to DMSO is 115% (inactive) in assay [2], 109% in assay [2] (setting [8]) and 115% in assay [2] (setting [9]). Moreover, the GFP response, % of DMSO in assay [4] was 97.5% (inactive); in assay [5], 95% (inactive); in assay [5] (setting [6]) it was 98.3%; in assay [5] (setting [7]), 93.3%.

Consider `COC(=O)c1ccccc1OCC(=O)NC1CCCCC1`, for which the GFP response vs DMSO was 88.9% (inactive) in assay [1], 83.8% in assay [1] (setting [6]), 92.2% in assay [1] (setting [7]) and 89.9% (inactive) in assay [3]. For the same compound, the results for the GFP response relative to DMSO in assay [2], in assay [2] (setting [8]) and in assay [2] (setting [9]) were 135% (inactive), 126% and 145%, respectively. Further, the GFP response, % of DMSO was 91.7% (inactive) in assay [4], 84.1% (inactive) in assay [5], 80.7% in assay [5] (setting [6]) and 85.5% in assay [5] (setting [7]).

As for `NNC(=O)c1ccc(COc2ccc3ccccc3c2)cc1`, the GFP response vs DMSO in assay [1] is 98% (inactive); in assay [1] (setting [6]), 96.1%; in assay [1] (setting [7]) it was 95.7%; in assay [3], 99% (inactive). The figures for the GFP response relative to DMSO in assay [2], in assay [2] (setting [8]) and in assay [2] (setting [9]) were 101% (inactive), 101% and 102%, respectively. In addition, the GFP response, % of DMSO is 94.9% (inactive) in assay [4], 93% (inactive) in assay [5], 93.8% in assay [5] (setting [6]) and 91.9% in assay [5] (setting [7]).

For the compound `N/C(Cc1ccc(Cl)c(Cl)c1)=N\OC(=O)c1cccs1`, the GFP response vs DMSO in assay [1] was 94.9% (inactive); in assay [1] (setting [6]) it was 89.4%; in assay [1] (setting [7]), 83%; in assay [3], 122% (inactive). The GFP response relative to DMSO was 226% (active) in assay [2], 160% in assay [2] (setting [8]) and 206% in assay [2] (setting [9]). Also, the GFP response, % of DMSO in assay [4] is 103% (inactive); in assay [5], 176% (active); in assay [5] (setting [6]), 126%; in assay [5] (setting [7]), 159%.

`CCN(CC)Cc1c(O)ccc2c(C)c(CC(=O)OC)c(=O)oc12`: the GFP response vs DMSO is 103% (inactive) in assay [1], 101% in assay [1] (setting [6]), 100% in assay [1] (setting [7]) and 103% (inactive) in assay [3]. Further, the GFP response relative to DMSO in assay [2] was 101% (inactive); in assay [2] (setting [8]) it was 97.5%; in assay [2] (setting [9]), 102%. Further, the GFP response, % of DMSO in assay [4] is 106% (inactive); in assay [5], 100% (inactive); in assay [5] (setting [6]), 99.2%; in assay [5] (setting [7]) it was 95.6%.

For the compound `O=C(OCn1ncc(Br)c(Br)c1=O)c1ccc(F)cc1`, the GFP response vs DMSO in assay [1] is 99.7% (inactive); in assay [1] (setting [6]), 99.8%; in assay [1] (setting [7]) it was 94.8%; in assay [3], 116% (inactive). Besides, the GFP response relative to DMSO in assay [2] is 210% (active); in assay [2] (setting [8]) it was 183%; in assay [2] (setting [9]), 203%. For the same compound, the GFP response, % of DMSO is 106% (inactive) in assay [4], 99.3% (inactive) in assay [5], 108% in assay [5] (setting [6]) and 92.1% in assay [5] (setting [7]).

On to `CCOc1ccc(Nc2nc(N(C)c3ccccc3)nc(N)c2[N+](=O)[O-])cc1`, for which the GFP response vs DMSO in assay [1] is 92.1% (inactive); in assay [1] (setting [6]) it was 94.7%; in assay [1] (setting [7]), 91.7%; in assay [3], 106% (inactive). In addition, the GFP response relative to DMSO was 96.5% (inactive) in assay [2], 95% in assay [2] (setting [8]) and 95.6% in assay [2] (setting [9]). Also, the GFP response, % of DMSO is 113% (inactive) in assay [4], 104% (inactive) in assay [5], 104% in assay [5] (setting [6]) and 106% in assay [5] (setting [7]).

Take `Cc1cccc(CS(=O)(=O)c2ncc(Cl)c(C(=O)Nc3c(C)cccc3C)n2)c1`: the GFP response vs DMSO in assay [1] is 106% (inactive); in assay [1] (setting [6]), 98.6%; in assay [1] (setting [7]) it was 107%; in assay [3] it was 105% (inactive). The GFP response relative to DMSO in assay [2] is 106% (inactive); in assay [2] (setting [8]) it was 101%; in assay [2] (setting [9]) it was 107%. Moreover, the GFP response, % of DMSO in assay [4] is 99.4% (inactive); in assay [5] it was 100% (inactive); in assay [5] (setting [6]) it was 97.4%; in assay [5] (setting [7]), 101%.

Consider `O=C(CCc1ccccc1)NNC(=S)NC(=O)c1ccccc1`, for which the GFP response vs DMSO in assay [1] is 106% (inactive); in assay [1] (setting [6]), 106%; in assay [1] (setting [7]), 107%; in assay [3], 116% (inactive). In addition, the GFP response relative to DMSO was 186% (active) in assay [2], 180% in assay [2] (setting [8]) and 185% in assay [2] (setting [9]). Besides, the GFP response, % of DMSO in assay [4] was 100% (inactive); in assay [5], 106% (inactive); in assay [5] (setting [6]) it was 113%; in assay [5] (setting [7]), 100%.

`C/C(=N\NC(=O)c1c(Br)c(C)nn1C)c1cccc(NC(=O)C2CCC2)c1`: the GFP response vs DMSO in assay [1] is 100% (inactive); in assay [1] (setting [6]), 101%; in assay [1] (setting [7]), 102%; in assay [3], 102% (inactive). Besides, the GFP response relative to DMSO was 101% (inactive) in assay [2], 97.9% in assay [2] (setting [8]) and 101% in assay [2] (setting [9]). For the same compound, the GFP response, % of DMSO in assay [4] was 106% (inactive); in assay [5] it was 99.3% (inactive); in assay [5] (setting [6]), 98.3%; in assay [5] (setting [7]) it was 99.1%.

Consider `Cc1nn(C)c(C(=O)Sc2cccc(Cl)c2)c1[N+](=O)[O-]`, for which the GFP response vs DMSO is 99.6% (inactive) in assay [1], 97.6% in assay [1] (setting [6]), 99.4% in assay [1] (setting [7]) and 121% (inactive) in assay [3]. For the same compound, the GFP response relative to DMSO was 126% (inactive) in assay [2], 114% in assay [2] (setting [8]) and 130% in assay [2] (setting [9]). The GFP response, % of DMSO in assay [4] was 102% (inactive); in assay [5], 104% (inactive); in assay [5] (setting [6]), 103%; in assay [5] (setting [7]) it was 101%.

Turning to `O=C(Nc1ccccc1O)c1ccccc1O`, the GFP response vs DMSO is 95.8% (inactive) in assay [1], 96.4% in assay [1] (setting [6]), 94.2% in assay [1] (setting [7]) and 106% (inactive) in assay [3]. The GFP response relative to DMSO in assay [2] is 96.5% (inactive); in assay [2] (setting [8]) it was 96%; in assay [2] (setting [9]) it was 95.4%. Moreover, the GFP response, % of DMSO is 103% (inactive) in assay [4], 101% (inactive) in assay [5], 103% in assay [5] (setting [6]) and 100% in assay [5] (setting [7]).
